# Measured values as given in ChEMBL document CHEMBL1151705, “Novel azalides derived from 16-membered macrolides. Part II: Isolation of the linear 9-formylcarboxylic acid and its sequential macrocyclization with an amino alcohol or an azidoamine” (2008).
# Legend:
# Haemophilus influenzae [1] = test: Antimicrobial activity against drug-susceptible Haemophilus influenzae 4 after 20 hrs by agar dilution method; assay type: functional
# In short: (§1)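 Streptococci, H. influenzae and M. catarrhalis were precultured on blood agar plates. Suspensions of about 10⁶ CFU/ml were inoculated onto sensitivity disk agar supplemented with 5% horse blood and incubated at 37 °C for 20 h. MIC was read as the lowest drug concentration with no visible growth.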
# Haemophilus influenzae [2] = test: Antimicrobial activity against drug-susceptible Haemophilus influenzae 1 after 20 hrs by agar dilution method; assay type: functional; in short: as §1
# Streptococcus pyogenes [3] = test: Antimicrobial activity against drug-susceptible Streptococcus pyogenes 1 after 20 hrs by agar dilution method; assay type: functional; in short: as §1
# Haemophilus influenzae [4] = test: Antimicrobial activity against drug-susceptible Haemophilus influenzae 2 after 20 hrs by agar dilution method; assay type: functional; in short: as §1
# Streptococcus pyogenes [5] = test: Antimicrobial activity against Streptococcus pyogenes 3 expressing mefA after 20 hrs by agar dilution method; assay type: functional; in short: as §1
# Moraxella catarrhalis [6] = test: Antimicrobial activity against drug-susceptible Moraxella catarrhalis 2 after 20 hrs by agar dilution method; assay type: functional; in short: as §1
# Moraxella catarrhalis [7] = test: Antimicrobial activity against drug-susceptible Moraxella catarrhalis 1 after 20 hrs by agar dilution method; assay type: functional; in short: as §1
# Staphylococcus aureus [8] = test: Antimicrobial activity against drug-susceptible Staphylococcus aureus 209P JC-1 after 20 hrs by agar dilution method; assay type: functional
# In short: (§2)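 Agar dilution MIC. S. aureus seed culture was grown in sensitivity test broth. Cell suspension (about 10⁶ CFU/ml) was inoculated onto sensitivity disk agar with 5% horse blood and incubated at 37 °C for 20 h. MIC was the lowest drug concentration that prevented visible growth.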
# Staphylococcus aureus [9] = test: Antimicrobial activity against drug-susceptible Staphylococcus aureus 2 after 20 hrs by agar dilution method; assay type: functional; in short: as §2
# Streptococcus pneumoniae [10] = test: Antimicrobial activity against Streptococcus pneumoniae 9 expressing mefA after 20 hrs by agar dilution method; assay type: functional; in short: as §1
# Staphylococcus aureus [11] = test: Antimicrobial activity against Staphylococcus aureus 6 expressing inducible ermC after 20 hrs by agar dilution method
# Streptococcus pneumoniae [12] = test: Antimicrobial activity against drug-susceptible Streptococcus pneumoniae 2 after 20 hrs by agar dilution method; assay type: functional; in short: as §1
# Streptococcus pneumoniae [13] = test: Antimicrobial activity against drug-susceptible Streptococcus pneumoniae DP1 Type1 after 20 hrs by agar dilution method; assay type: functional; in short: as §1
# Staphylococcus aureus [14] = test: Antimicrobial activity against drug-susceptible Staphylococcus aureus 3 after 20 hrs by agar dilution method; assay type: functional; in short: as §2
# Staphylococcus aureus [15] = test: Antimicrobial activity against Staphylococcus aureus 5 expressing inducible ermB after 20 hrs by agar dilution method; assay type: functional; in short: as §2
# Streptococcus pneumoniae [16] = test: Antimicrobial activity against Streptococcus pneumoniae 10 expressing mefA after 20 hrs by agar dilution method; assay type: functional; details: Streptococcus pneumoniae, 20 h; read-out: MIC; in short: as §1
# Staphylococcus aureus [17] = test: Antimicrobial activity against Staphylococcus aureus 6 expressing inducible ermB after 20 hrs by agar dilution method; assay type: functional; in short: as §2
# Haemophilus influenzae [18] = test: Antimicrobial activity against drug-susceptible Haemophilus influenzae 3 after 20 hrs by agar dilution method; assay type: functional; details: Haemophilus influenzae, 20 h; read-out: MIC; in short: as §1
# Staphylococcus aureus [19] = test: Antimicrobial activity against Staphylococcus aureus 4 constitutively expressing ermA after 20 hrs by agar dilution method; assay type: functional; in short: as §2
# Streptococcus pneumoniae [20] = test: Antimicrobial activity against Streptococcus pneumoniae 7 expressing inducible ermB after 20 hrs by agar dilution method; assay type: functional; details: Streptococcus pneumoniae, 20 h; read-out: MIC; in short: as §1
# Streptococcus pyogenes [21] = test: Antimicrobial activity against Streptococcus pyogenes 2 constitutively expressing ermB after 20 hrs by agar dilution method; assay type: functional; in short: as §1
# Streptococcus pneumoniae [22] = test: Antimicrobial activity against Streptococcus pneumoniae 5 constitutively expressing ermB/mefA after 20 hrs by agar dilution method; assay type: functional; details: Streptococcus pneumoniae, 20 h; read-out: MIC; in short: as §1
# Streptococcus pneumoniae [23] = test: Antimicrobial activity against Streptococcus pneumoniae 8 expressing inducible ermB after 20 hrs by agar dilution method; assay type: functional; details: Streptococcus pneumoniae, 20 h; read-out: MIC; in short: as §1
# Streptococcus pneumoniae [24] = test: Antimicrobial activity against drug-susceptible Streptococcus pneumoniae 3 after 20 hrs by agar dilution method; assay type: functional; details: Streptococcus pneumoniae, 20 h; read-out: MIC; in short: as §1
# Streptococcus pneumoniae [25] = test: Antimicrobial activity against Streptococcus pneumoniae 4 constitutively expressing ermB after 20 hrs by agar dilution method; assay type: functional; details: Streptococcus pneumoniae, 20 h; read-out: MIC; in short: as §1
# Streptococcus pneumoniae [26] = test: Antimicrobial activity against Streptococcus pneumoniae 6 constitutively expressing ermB after 20 hrs by agar dilution method; assay type: functional; details: Streptococcus pneumoniae, 20 h; read-out: MIC; in short: as §1
# [27] = Haemophilus influenzae, 20 h, read-out: MIC
# [28] = Streptococcus pyogenes, 20 h, read-out: MIC
# [29] = Moraxella catarrhalis, 20 h, read-out: MIC
# [30] = Staphylococcus aureus, 209P, 20 h, read-out: MIC
# [31] = Staphylococcus aureus, 20 h, read-out: MIC
# [32] = Streptococcus pneumoniae, 20 h, read-out: MIC
Compound,MIC (Haemophilus influenzae [1]; [27]) [µg/mL],MIC (Streptococcus pneumoniae [16]) [µg/mL],MIC (Staphylococcus aureus [17]) [µg/mL],MIC (Haemophilus influenzae [2]; [27]) [µg/mL],MIC (Streptococcus pyogenes [3]; [28]) [µg/mL],MIC (Haemophilus influenzae [4]; [27]) [µg/mL],MIC (Streptococcus pyogenes [5]; [28]) [µg/mL],MIC (Haemophilus influenzae [18]) [µg/mL],MIC (Moraxella catarrhalis [6]; [29]) [µg/mL],MIC (Moraxella catarrhalis [7]; [29]) [µg/mL],MIC (Staphylococcus aureus [8]; [30]) [µg/mL],MIC (Staphylococcus aureus [9]; [31]) [µg/mL],MIC (Streptococcus pneumoniae [10]; [32]) [µg/mL],MIC (Staphylococcus aureus [19]) [µg/mL],MIC (Streptococcus pneumoniae [20]) [µg/mL],MIC (Streptococcus pyogenes [21]) [µg/mL],MIC (Streptococcus pneumoniae [22]) [µg/mL],MIC (Streptococcus pneumoniae [23]) [µg/mL],MIC (Streptococcus pneumoniae [12]; [32]) [µg/mL],MIC (Streptococcus pneumoniae [24]) [µg/mL],other results
CCOC(=O)[C@H]1[C@H](C)O[C@@H](O[C@H]2[C@H](N(C)C)[C@@H](O)[C@H](O[C@H]3[C@@H](CC=O)C[C@@H](C)[C@@H](O)CN(C)CCC(C/C=C/c4ccnc5ccccc45)NC(=O)C[C@@H](OC(=O)CC)[C@@H]3OC)O[C@@H]2C)C[C@@]1(C)O (stereo in doubt),,,,,,,,,,,,,,,,,,,,,MIC (Haemophilus influenzae [1]): 16 µg/mL; MIC (Haemophilus influenzae [2]): 64 µg/mL; MIC (Streptococcus pyogenes [3]): 0.5 µg/mL; MIC (Haemophilus influenzae [4]): 4 µg/mL; MIC (Streptococcus pyogenes [5]): 2 µg/mL; MIC (Moraxella catarrhalis [6]): 4 µg/mL; MIC (Moraxella catarrhalis [7]): 8 µg/mL; MIC (Staphylococcus aureus [8]): 4 µg/mL; MIC (Staphylococcus aureus [9]): 8 µg/mL; MIC (Streptococcus pneumoniae [10]): 0.5 µg/mL; MIC (Staphylococcus aureus [11]): 4 µg/mL; MIC (Streptococcus pneumoniae [12]): 0.25 µg/mL; MIC (Streptococcus pneumoniae [13]): 0.25 µg/mL; MIC (Staphylococcus aureus [14]): 2 µg/mL; MIC (Staphylococcus aureus [15]): 2 µg/mL
CCOC(=O)[C@H]1[C@H](C)O[C@@H](O[C@H]2[C@H](N(C)C)[C@@H](O)[C@H](O[C@H]3[C@@H](CC=O)C[C@@H](C)[C@@H](O)CN(C)CCC[C@@H](C/C=C/c4ccnc5ccccc45)OC(=O)C[C@@H](OC(=O)CC)[C@@H]3OC)O[C@@H]2C)C[C@@]1(C)O,16,0.13,0.5,64,0.25,8,0.5,16,4,2,0.5,1,0.13,> 128,32,> 128,> 128,32,0.13,0.06,MIC (Streptococcus pneumoniae [13]; [32]): 0.13 µg/mL; MIC (Streptococcus pneumoniae [25]): > 128 µg/mL; MIC (Staphylococcus aureus [14]; [31]): 0.25 µg/mL; MIC (Streptococcus pneumoniae [26]): > 128 µg/mL; MIC (Staphylococcus aureus [15]; [31]): 0.25 µg/mL
CCOC(=O)[C@H]1[C@H](C)O[C@@H](O[C@H]2[C@H](N(C)C)[C@@H](O)[C@H](O[C@H]3[C@@H](CC=O)C[C@@H](C)[C@@H](O)CN(C)CC(/C=C/Cc4cncc5ccccc45)CCOC(=O)C[C@@H](OC(=O)CC)[C@@H]3OC)O[C@@H]2C)C[C@@]1(C)O (stereo not given in full),8,0.03,0.25,32,0.03,2,0.25,8,1,1,0.25,0.5,0.015,> 128,8,> 128,128,8,0.03,0.015,MIC (Streptococcus pneumoniae [13]; [32]): 0.015 µg/mL; MIC (Streptococcus pneumoniae [25]): 128 µg/mL; MIC (Staphylococcus aureus [14]; [31]): 0.13 µg/mL; MIC (Streptococcus pneumoniae [26]): 128 µg/mL; MIC (Staphylococcus aureus [15]; [31]): 0.13 µg/mL

# Second part, led by results:
MIC (Haemophilus influenzae [1]; [27]) [µg/mL],MIC (Streptococcus pneumoniae [16]) [µg/mL],MIC (Staphylococcus aureus [17]) [µg/mL],MIC (Haemophilus influenzae [2]; [27]) [µg/mL],MIC (Streptococcus pyogenes [3]; [28]) [µg/mL],MIC (Haemophilus influenzae [4]; [27]) [µg/mL],MIC (Streptococcus pyogenes [5]; [28]) [µg/mL],MIC (Haemophilus influenzae [18]) [µg/mL],MIC (Moraxella catarrhalis [6]; [29]) [µg/mL],MIC (Moraxella catarrhalis [7]; [29]) [µg/mL],MIC (Staphylococcus aureus [8]; [30]) [µg/mL],MIC (Staphylococcus aureus [9]; [31]) [µg/mL],MIC (Streptococcus pneumoniae [10]; [32]) [µg/mL],MIC (Staphylococcus aureus [19]) [µg/mL],MIC (Streptococcus pneumoniae [20]) [µg/mL],MIC (Streptococcus pyogenes [21]) [µg/mL],MIC (Streptococcus pneumoniae [22]) [µg/mL],MIC (Streptococcus pneumoniae [23]) [µg/mL],MIC (Streptococcus pneumoniae [12]; [32]) [µg/mL],MIC (Streptococcus pneumoniae [24]) [µg/mL],Compound,other results
8,0.06,0.5,32,0.13,2,0.5,8,1,1,0.25,1,0.06,> 128,8,> 128,> 128,4,0.06,0.015,CCOC(=O)[C@H]1[C@H](C)O[C@@H](O[C@H]2[C@H](N(C)C)[C@@H](O)[C@H](O[C@H]3[C@@H](CC=O)C[C@@H](C)[C@@H](O)CN(C)CCC[C@H](C/C=C/c4ccnc5ccccc45)OC(=O)C[C@@H](OC(=O)CC)[C@@H]3OC)O[C@@H]2C)C[C@@]1(C)O,MIC (Streptococcus pneumoniae [13]; [32]): 0.03 µg/mL; MIC (Streptococcus pneumoniae [25]): > 128 µg/mL; MIC (Staphylococcus aureus [14]; [31]): 0.25 µg/mL; MIC (Streptococcus pneumoniae [26]): > 128 µg/mL; MIC (Staphylococcus aureus [15]; [31]): 0.25 µg/mL
8,0.015,0.25,32,0.03,2,0.25,8,1,1,0.13,0.25,0.015,> 128,2,> 128,> 128,2,0.03,0.015,CCOC(=O)[C@H]1[C@H](C)O[C@@H](O[C@H]2[C@H](N(C)C)[C@@H](O)[C@H](O[C@H]3[C@@H](CC=O)C[C@@H](C)[C@@H](O)CN(C)CC(/C=C/Cc4ccc5ncccc5c4)CCOC(=O)C[C@@H](OC(=O)CC)[C@@H]3OC)O[C@@H]2C)C[C@@]1(C)O (stereo not given in full),MIC (Streptococcus pneumoniae [13]; [32]): 0.015 µg/mL; MIC (Streptococcus pneumoniae [25]): > 128 µg/mL; MIC (Staphylococcus aureus [14]; [31]): 0.13 µg/mL; MIC (Streptococcus pneumoniae [26]): 128 µg/mL; MIC (Staphylococcus aureus [15]; [31]): 0.13 µg/mL
